Reference: article PMC9041111 (RSC Advances, 2021)

Tests used:
[1] = biological target: KCa3.1 channel (Homo sapiens, UniProt O15554); assay: whole-cell patch clamp on A549-3R cells, 1-EBIO activated KCa3.1 current; assay type: cell-based
[2] = in vitro metabolism with mouse liver microsomes and NADPH, LC-MS/MS; assay type: in vitro ADME; details: mouse liver microsomes, NADPH, 37 °C, 90 min
Procedure, shortened: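 The non-radioactive fluorinated reference compound was incubated with mouse liver microsomes and NADPH at 37 °C for 90 min. The reaction was stopped with CH3CN/CH3OH (1:1), cooled and centrifuged to remove protein. The supernatant was analysed by ESI LC-MS/MS (qToF). The metabolite was assigned from the accurate m/z of the [M + H]+ ion against the calculated exact mass.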

[3] = chemical stability under 18F-labelling conditions; assay type: physicochemical; details: 10 min, DMF

KCa3.1 channel, sequence (O15554 whole entry): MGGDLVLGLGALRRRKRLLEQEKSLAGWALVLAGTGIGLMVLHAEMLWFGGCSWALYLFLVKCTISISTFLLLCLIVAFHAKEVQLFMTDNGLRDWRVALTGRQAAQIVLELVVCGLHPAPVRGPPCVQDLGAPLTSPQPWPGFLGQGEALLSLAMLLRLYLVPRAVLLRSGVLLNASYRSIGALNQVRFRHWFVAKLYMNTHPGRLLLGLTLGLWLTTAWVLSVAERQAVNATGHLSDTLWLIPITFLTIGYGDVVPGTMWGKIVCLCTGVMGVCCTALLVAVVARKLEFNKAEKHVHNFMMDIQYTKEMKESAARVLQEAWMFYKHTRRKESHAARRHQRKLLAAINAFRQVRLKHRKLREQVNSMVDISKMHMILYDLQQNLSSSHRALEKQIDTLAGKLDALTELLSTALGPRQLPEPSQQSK

## NC(=O)C(c1ccccc1)(c1ccc(F)cc1)c1ccc(OCCF)cc1 (centres unmarked) [compound 28]
[1]; 28 at 10 μM after 1-EBIO 50 μM, n = 5
  effect on 1-EBIO activated KCa3.1 mediated current: reduced ionic current
[2]
  main metabolite: phenol 9

## NC(=O)C(c1ccccc1)(c1ccc(F)cc1)c1ccc(F)cc1 [senicapoc]
[1]; senicapoc 1 μM, applied consecutively after 28, n = 5
  effect on 1-EBIO activated KCa3.1 mediated current: complete inhibition
[3]; (NH4)2C2O4 (5 eq.), 90 °C
  Stability (TLC): Stable
[3]; (NH4)2C2O4 (5 eq.), 110 °C
  Stability (TLC): Stable
[3]; (NH4)2C2O4 (5 eq.), 130 °C
  Stability (TLC): Stable
[3]; K2CO3 (5 eq.), 90 °C
  Stability (TLC): Partial decomposition
[3]; K2CO3 (5 eq.), 110 °C
  Stability (TLC): Partial decomposition
[3]; K2CO3 (5 eq.), 130 °C
  Stability (TLC): Complete decomposition
[3]; TBAF (5 eq.), 90 °C
  Stability (TLC): Complete decomposition
[3]; TBAF (5 eq.), 110 °C
  Stability (TLC): Complete decomposition
[3]; TBAF (5 eq.), 130 °C
  Stability (TLC): Complete decomposition
[3]; no base, 130 °C
  Stability (TLC): Stable

## CCn1c(=O)[nH]c2ccccc21 [1-EBIO, 1-ethyl-2-benzimidazolone]
[1]; 1-EBIO 50 μM, applied 2-5 min, n = 5
  effect on current (current density) in patch clamp: increased outward current
